Reference: ChEMBL document CHEMBL1147383, “Use of alkenylresorcinols from Ononis speciosa as synthetic precursors of compounds with potential biological activity” (J Nat Prod, 1993)
Calls of active or inactive are those of the source. No cut-off for these calls is given here.

Key:
Bacillus licheniformis [1] = test: Antibacterial activity against Bacillus licheniformis CECT20 at 100 ug/disk after 18 hrs by disk diffusion assay; format: functional; conditions: read-out: Diameter of inhibition zone
How it was run: (§1)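 Disk diffusion. Gram-positive strains were grown in brain-heart agar and incubated at 28°. BHA plates were seeded with 0.1 ml of 8-h cultures. 6-mm paper disks were loaded with 100 or 200 µg of compound. Plates were held at 4° for 1 h for diffusion, then incubated. Growth-inhibition halo diameter (mm) was read at 18 h.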

Botrytis cinerea [2] = test: Antifungal activity against Botrytis cinerea CECT 2100 after 18 hrs by disk diffusion assay; format: functional, organism-based
How it was run: (§2)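 Botrytis strains were grown on potato agar at 28°. Plates were inoculated with 0.1 ml of 8-h cultures. 6-mm paper disks were impregnated with 100 or 200 µg. Plates were held 1 h at 4° for diffusion, then incubated. Growth-inhibition halo diameter (mm) was read 18 h after incubation.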

Pseudomonas fluorescens = test: Antibacterial activity against Pseudomonas fluorescens N5 after 18 hrs by disk diffusion assay; format: functional, organism-based
How it was run: (§3)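 Gram-negative strains were grown in brain-heart agar and incubated at 37°. BHA plates were inoculated with 0.1 ml of 8-h cultures. 6-mm paper disks carried 100 or 200 µg of compound. Plates stood 1 h at 4° to allow diffusion before incubation. The inhibition halo diameter (mm) was measured after 18 h.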

Bacillus licheniformis [3] = test: Antibacterial activity against Bacillus licheniformis CECT20 at 200 ug/disk after 18 hrs by disk diffusion assay; format: functional; conditions: read-out: Diameter of inhibition zone; how it was run: as §1
Enterococcus faecalis [4] = test: Antibacterial activity against Enterococcus faecalis S-86 at 200 ug/disk after 18 hrs by disk diffusion assay; format: functional; conditions: read-out: Diameter of inhibition zone; how it was run: as §1
Staphylococcus aureus = test: Antibacterial activity against Staphylococcus aureus ATCC 8 at 200 ug/disk after 18 hrs by disk diffusion assay; format: functional; conditions: for zone of inhibition at 200 µg/disc: ATCC 8, 18 h, read-out: Diameter of inhibition zone; how it was run: as §1
Priestia megaterium [5] = test: Antibacterial activity against Bacillus megaterium at 100 ug/disk after 18 hrs by disk diffusion assay; format: functional; how it was run: as §1
Proteus = test: Antibacterial activity against Proteus after 18 hrs by disk diffusion assay; format: functional, organism-based; how it was run: as §3
Aspergillus niger = test: Antifungal activity against Aspergillus niger ATCC 9142 after 18 hrs by disk diffusion assay; format: functional, organism-based
How it was run: (§4)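 Filamentous fungi were grown on Sabouraud agar with chloramphenicol at 28°. Plates were inoculated with 0.1 ml of 8-h cultures. 6-mm disks bearing 100 or 200 µg were applied. Plates were kept at 4° for 1 h, then incubated. Inhibition halo diameter (mm) was read at 18 h.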

Niallia circulans [6] = test: Antibacterial activity against Bacillus circulans at 200 ug/disk after 18 hrs by disk diffusion assay; format: functional; conditions: read-out: Diameter of inhibition zone; how it was run: as §1
Alcaligenes faecalis = test: Antibacterial activity against Alcaligenes faecalis after 18 hrs by disk diffusion assay; format: functional, organism-based; how it was run: as §3
Fusarium fujikuroi = test: Antifungal activity against Gibberella fujikuroi IMI 58289 after 18 hrs by disk diffusion assay; format: functional, organism-based; how it was run: as §4
Micrococcus luteus = test: Antibacterial activity against Micrococcus lysodeikticus at 200 ug/disk after 18 hrs by disk diffusion assay; format: functional; conditions: read-out: Diameter of inhibition zone; how it was run: as §1
[7] = tested on: Pseudomonas reptilivorous; test: Antibacterial activity against Pseudomonas reptilovora after 18 hrs by disk diffusion assay; format: functional, organism-based; how it was run: as §3
Saccharomyces cerevisiae [8] = test: Antifungal activity against Saccharomyces cerevisiae S1 after 18 hrs by disk diffusion assay; format: functional, organism-based
How it was run: (§5)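 Yeast strains were grown in YEPG at 28°. Plates were seeded with 0.1 ml of 8-h-old cultures. 6-mm paper disks were impregnated with 100 or 200 µg. Diffusion ran 1 h at 4°, followed by incubation. Zone of growth inhibition (diameter, mm) was recorded 18 h after incubation.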

Botrytis cinerea [9] = test: Antifungal activity against Botrytis cinerea CECT 2850 after 18 hrs by disk diffusion assay; format: functional, organism-based; how it was run: as §2
Enterococcus faecalis [10] = test: Antibacterial activity against Enterococcus faecalis S-86 at 100 ug/disk after 18 hrs by disk diffusion assay; format: functional; conditions: read-out: Diameter of inhibition zone; how it was run: as §1
Escherichia coli = test: Antibacterial activity against Escherichia coli U9 after 18 hrs by disk diffusion assay; format: functional, organism-based; how it was run: as §3
Saccharomyces cerevisiae [11] = test: Antifungal activity against Saccharomyces cerevisiae X-3 after 18 hrs by disk diffusion assay; format: functional, organism-based; how it was run: as §5
Bacillus subtilis [12] = test: Antibacterial activity against Bacillus subtilis CECT 397 at 100 ug/disk after 18 hrs by disk diffusion assay; format: functional; how it was run: as §1
Saccharomyces cerevisiae [13] = test: Antifungal activity against Saccharomyces cerevisiae K-2 after 18 hrs by disk diffusion assay; format: functional, organism-based; how it was run: as §5
Bacillus subtilis [14] = test: Antibacterial activity against Bacillus subtilis CECT 397 at 200 ug/disk after 18 hrs by disk diffusion assay; format: functional; how it was run: as §1
Priestia megaterium [15] = test: Antibacterial activity against Bacillus megaterium at 200 ug/disk after 18 hrs by disk diffusion assay; format: functional; how it was run: as §1
Niallia circulans [16] = test: Antibacterial activity against Bacillus circulans at 100 ug/disk after 18 hrs by disk diffusion assay; format: functional; conditions: for zone of inhibition at 100 µg/disc: read-out: Diameter of inhibition zone; how it was run: as §1
Salmonella = test: Antibacterial activity against Salmonella after 18 hrs by disk diffusion assay; format: functional, organism-based; how it was run: as §3
[17] = read-out: Diameter of inhibition zone

Which results are given for `CCCCC[C@H](/C=C\CCCCCCCc1cc(O)cc(O)c1C(=O)O)OC(C)=O`?
zone of inhibition at 100 µg/disc (Bacillus licheniformis [1]): 18 mm; Activity (Botrytis cinerea [2]): inactive; Activity (Pseudomonas fluorescens): inactive; zone of inhibition at 200 µg/disc (Bacillus licheniformis [3]): 22 mm; zone of inhibition at 200 µg/disc (Enterococcus faecalis [4]): 15 mm; zone of inhibition at 200 µg/disc (Staphylococcus aureus): 7 mm; zone of inhibition at 100 µg/disc (Priestia megaterium [5]; [17]): 7 mm; Activity (Proteus): inactive; Activity (Aspergillus niger): inactive; zone of inhibition at 200 µg/disc (Niallia circulans [6]): 9 mm; Activity (Alcaligenes faecalis): inactive; Activity (Fusarium fujikuroi): inactive; zone of inhibition at 200 µg/disc (Micrococcus luteus): 13 mm; Activity [7]: inactive; Activity (Saccharomyces cerevisiae [8]): inactive; Activity (Botrytis cinerea [9]): inactive; zone of inhibition at 100 µg/disc (Enterococcus faecalis [10]): 13 mm; Activity (Escherichia coli): inactive; Activity (Saccharomyces cerevisiae [11]): inactive; zone of inhibition at 100 µg/disc (Bacillus subtilis [12]; [17]): 7 mm; Activity (Saccharomyces cerevisiae [13]): inactive; zone of inhibition at 200 µg/disc (Bacillus subtilis [14]; [17]): 8 mm; zone of inhibition at 200 µg/disc (Priestia megaterium [15]; [17]): 7 mm; zone of inhibition at 100 µg/disc (Niallia circulans [16]): 8 mm; Activity (Salmonella): inactive

Which results are given for `CCCCCC/C=C\CCCCCCCc1cc(O)cc(O)c1C(=O)O`?
zone of inhibition at 100 µg/disc (Bacillus licheniformis [1]): 15 mm; Activity (Botrytis cinerea [2]): inactive; Activity (Pseudomonas fluorescens): inactive; zone of inhibition at 200 µg/disc (Bacillus licheniformis [3]): 15 mm; zone of inhibition at 200 µg/disc (Enterococcus faecalis [4]): 30 mm; zone of inhibition at 200 µg/disc (Staphylococcus aureus): 7 mm; Activity (Priestia megaterium [5]): inactive; Activity (Proteus): inactive; Activity (Aspergillus niger): inactive; zone of inhibition at 200 µg/disc (Niallia circulans [6]): 7 mm; Activity (Alcaligenes faecalis): inactive; Activity (Fusarium fujikuroi): inactive; zone of inhibition at 200 µg/disc (Micrococcus luteus): 7 mm; Activity [7]: inactive; Activity (Saccharomyces cerevisiae [8]): inactive; Activity (Botrytis cinerea [9]): inactive; zone of inhibition at 100 µg/disc (Enterococcus faecalis [10]): 16 mm; Activity (Escherichia coli): inactive; Activity (Saccharomyces cerevisiae [11]): inactive; Activity (Bacillus subtilis [12]): inactive; Activity (Saccharomyces cerevisiae [13]): inactive; Activity (Bacillus subtilis [14]): inactive; Activity (Priestia megaterium [15]): inactive; Activity (Niallia circulans [16]): inactive; Activity (Salmonella): inactive

With `CCCCC[C@H](/C=C\CCCCCCCc1cc(O)cc(O)c1)OC(C)=O` as the molecule, how does the zone of inhibition at 100 µg/disc (Bacillus licheniformis [1]) read?
Its zone of inhibition at 100 µg/disc is 7 mm.

What about the Activity (Botrytis cinerea [2]) of the same molecule?
Its Activity is “inactive”.

What about the Activity (Pseudomonas fluorescens) of the same molecule?
Its Activity is “inactive”.

And the zone of inhibition at 200 µg/disc (Bacillus licheniformis [3])?
The zone of inhibition at 200 µg/disc was 9 mm.

And the zone of inhibition at 200 µg/disc (Enterococcus faecalis [4])?
The zone of inhibition at 200 µg/disc was 6 mm.

What about the Activity (Staphylococcus aureus) of the same molecule?
The Activity was “inactive”.

What about the Activity (Priestia megaterium [5]) of the same molecule?
The Activity was “inactive”.

And the Activity (Proteus)?
The Activity was “inactive”.

What about the Activity (Aspergillus niger) of the same molecule?
The Activity was “inactive”.

What about the zone of inhibition at 200 µg/disc (Niallia circulans [6]) of the same molecule?
Its zone of inhibition at 200 µg/disc is 7 mm.

And the Activity (Alcaligenes faecalis)?
Its Activity is “inactive”.

And the Activity (Fusarium fujikuroi)?
Its Activity is “inactive”.

And the zone of inhibition at 200 µg/disc (Micrococcus luteus)?
The zone of inhibition at 200 µg/disc was 7 mm.

What about the Activity [7] of the same molecule?
The Activity was “inactive”.

What about the Activity (Saccharomyces cerevisiae [8]) of the same molecule?
The Activity was “inactive”.

What about the Activity (Botrytis cinerea [9]) of the same molecule?
Its Activity is “inactive”.

And the zone of inhibition at 100 µg/disc (Enterococcus faecalis [10])?
The zone of inhibition at 100 µg/disc was 7 mm.

What about the Activity (Escherichia coli) of the same molecule?
The Activity was “inactive”.

And the Activity (Saccharomyces cerevisiae [11])?
Its Activity is “inactive”.

And the Activity (Bacillus subtilis [12])?
The Activity was “inactive”.

And the Activity (Saccharomyces cerevisiae [13])?
The Activity was “inactive”.

And the Activity (Bacillus subtilis [14])?
Its Activity is “inactive”.

What about the Activity (Priestia megaterium [15]) of the same molecule?
The Activity was “inactive”.

And the zone of inhibition at 100 µg/disc (Niallia circulans [16])?
Its zone of inhibition at 100 µg/disc is 7 mm.

What about the Activity (Salmonella) of the same molecule?
Its Activity is “inactive”.
